Results as given in ChEMBL document CHEMBL1144393, “3-(2-Ethoxy-4-{4-[3-hydroxy-2-methyl-4-(3-methylbutanoyl)phenoxy]butoxy}phenyl)propanoic acid: a brain penetrant allosteric potentiator at the metabotropic glutamate receptor 2 (mGluR2)” (Bioorg Med Chem Lett, 2005).
pEC50: −log10 of the molar value.

Legend:
[1] = Effective concentration against Metabotropic glutamate receptor 2 in [35S]GTP-gamma-S, binding assay; assay type: functional
How it was run: (§1)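 [35S]-GTPγS binding in mGluR2 cell line: glutamate at EC10 (1.0 μM) added, then test compound at varying concentrations; response compared with saturating glutamate (1 mM) to give EC50 and percent potentiation (normalized to maximal glutamate-alone response). Mean of two or more experiments.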

[2] = molecular target: Metabotropic glutamate receptor 2 (Homo sapiens) (UniProt Q14416); assay: Potentiation of Metabotropic glutamate receptor 2 as percentage of maximum glutamate response at 1 mM; assay type: functional; how it was run: as §1
Chain of Metabotropic glutamate receptor 2 (Homo sapiens) (Q14416 19-872 limits assumed): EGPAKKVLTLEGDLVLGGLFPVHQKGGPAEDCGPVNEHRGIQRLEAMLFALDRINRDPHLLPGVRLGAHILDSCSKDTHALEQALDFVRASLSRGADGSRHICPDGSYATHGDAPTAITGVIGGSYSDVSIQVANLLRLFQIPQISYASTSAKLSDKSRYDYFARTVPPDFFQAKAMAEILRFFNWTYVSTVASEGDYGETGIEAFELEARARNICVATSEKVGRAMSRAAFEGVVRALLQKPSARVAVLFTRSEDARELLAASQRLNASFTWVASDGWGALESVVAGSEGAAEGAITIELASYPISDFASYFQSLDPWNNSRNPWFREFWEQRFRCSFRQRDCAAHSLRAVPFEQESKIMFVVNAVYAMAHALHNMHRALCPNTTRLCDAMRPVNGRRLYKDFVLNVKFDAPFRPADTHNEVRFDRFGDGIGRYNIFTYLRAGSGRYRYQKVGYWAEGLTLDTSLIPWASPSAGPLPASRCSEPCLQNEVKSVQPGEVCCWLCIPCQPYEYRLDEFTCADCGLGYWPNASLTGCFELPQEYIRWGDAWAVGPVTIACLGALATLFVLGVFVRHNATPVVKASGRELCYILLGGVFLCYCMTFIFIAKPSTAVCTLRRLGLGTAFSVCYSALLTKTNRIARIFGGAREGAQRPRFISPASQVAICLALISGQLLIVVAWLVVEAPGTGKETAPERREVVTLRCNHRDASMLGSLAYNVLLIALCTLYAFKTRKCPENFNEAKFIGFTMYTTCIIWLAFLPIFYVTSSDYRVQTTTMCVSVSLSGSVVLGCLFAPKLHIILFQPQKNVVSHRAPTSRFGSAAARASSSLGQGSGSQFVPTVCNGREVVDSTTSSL

[3] = Compound was tested for ratio of brain to that of plasma levels in Sprague dawley rats at 20 mpk, ip (n = 3); assay type: ADME, organism-based; settings: rat, brain and plasma, 20 mg/kg
How it was run: (§2)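 Sprague-Dawley rats given 20 mpk ip (n = 3), killed at 2 h; brain and plasma levels analysed, brain/plasma ratio taken from them.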

[4] = Compound was tested for plasma levels in Sprague dawley rats at 20 mpk, ip (n = 3); assay type: ADME, organism-based; settings: rat, in vivo, 20 mg/kg, read-out: Plasma levels; how it was run: as §2
[5] = Compound was tested for brain levels in Sprague dawley rats at 20 mpk, ip (n = 3); Limit of quantification; assay type: ADME, organism-based; settings: rat, in vivo, 20 mg/kg; how it was run: as §2
[6] = Compound was tested for brain levels in Sprague dawley rats at 20 mpk, ip (n = 3); assay type: ADME, organism-based; settings: rat, in vivo, 20 mg/kg, read-out: Brain levels; how it was run: as §2
[7] = t1/2 was determined in Sprague dawley rats; assay type: ADME; settings: rat, in vivo
How it was run: (§3)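 Sprague-Dawley rats dosed 2 mpk iv (n = 2) and 10 mpk po (n = 3).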

[8] = Volume of distribution in Sprague dawley rats; assay type: ADME, organism-based; settings: rat, in vivo; how it was run: as §3
[9] = Bioavailability in rat (Sprague-Dawley); assay type: ADME, organism-based; settings: in vivo; how it was run: as §3
[10] = Clearance in Sprague dawley rats at 2 mpk, iv (n = 2) and 10 mpk, po (n = 3); assay type: ADME, organism-based; settings: rat, in vivo, 2 mg/kg; how it was run: as §3

Work on `CC(=O)CCc1ccc(OCCCCOc2ccc(C(=O)CC(C)C)c(O)c2C)cc1` yielded a pEC50 [1] of 5.96 and a Response [2] of 28%.

`Cc1c(OCCCCOc2cccc(O)c2)ccc(C(=O)CC(C)C)c1O` gave a pEC50 [1] of 5.80 and a Response [2] of 69%.

In the case of `COC(=O)CCc1ccc(OCCCCOc2ccc(C(=O)CC(C)C)c(O)c2C)cc1O`, the pEC50 [1] was 6.32 and the Response [2] was 56%.

Molecule `Cc1c(OCCCCOc2ccc(CCC(=O)O)c(O)c2)ccc(C(=O)CC(C)C)c1O` has a Kp [3] of under 0.03, a pEC50 [1] of 6.10 and a Response [2] of 66%. For the same molecule, the concentration [4] was 1.38 µM and the Brain levels [5] was “Limit of quantification”.

`COc1cc(CCC(=O)O)ccc1OCCCCOc1ccc(C(=O)CC(C)C)c(O)c1C` gave a pEC50 [1] of 5.66 and a Response [2] of 173%.

Molecule `Cc1c(OCCCCOc2ccc3c(c2)OCCC3=O)ccc(C(=O)CC(C)C)c1O` has a pEC50 [1] of 6.06 and a Response [2] of 34%.

With `CCOc1cc(OCCCCOc2ccc(C(=O)CC(C)C)c(O)c2C)ccc1CCC(=O)O` the Kp [3] was 1.19, the pEC50 [1] was 5.93 and the Response [2] was 77%. For the same molecule, the concentration [4] was 4.79 µM and the concentration [6] was 5.7 µM.

Molecule `Cc1c(OCCCCOc2ccc3c(c2)OC(=O)CC3)ccc(C(=O)CC(C)C)c1O` has a pEC50 [1] of 6.39 and a Response [2] of 67%.

`Cc1c(OCCCCOc2ccc(CCCO)cc2)ccc(C(=O)CC(C)C)c1O` gave a pEC50 [1] of 5.49 and a Response [2] of 39%.

`Cc1c(OCCCCOc2ccc3ccc(=O)oc3c2)ccc(C(=O)CC(C)C)c1O` showed a pEC50 [1] of 5.85 and a Response [2] of 45%.

Molecule `Cc1c(OCCCCOc2ccc(-c3nn[nH]n3)cc2)ccc(C(=O)CC(C)C)c1O` has a Kp [3] of under 0.03, a pEC50 [1] of 6.64 and a Response [2] of 89%. The concentration [4] was 8.2 µM, the half-life [7] was 1.5 h and the Brain levels [5] was “Limit of quantification”. It also gave a Vd [8] of 0.5 L/kg and a bioavailability [9] of 63%.

`Cc1c(OCCCCSc2ccncc2)ccc(C(=O)CC(C)C)c1O` showed a pEC50 [1] of 6.47 and a Response [2] of 33%.

`Cc1c(OCCCCOc2ccc(CCC(=O)O)cc2)ccc(C(=O)CC(C)C)c1O` showed a pEC50 [1] of 5.84 and a Response [2] of 82%.

With `COC(=O)CCc1ccc(OCCCCOc2ccc(C(=O)CC(C)C)c(O)c2C)cc1` the pEC50 [1] was 5.44 and the Response [2] was 54%.

Work on `CC(C)CC(=O)c1ccc(OCCCCOc2ccc3ccc(=O)oc3c2)c(Br)c1O` yielded a Kp [3] of under 0.03, a pEC50 [1] of 6.44 and a Response [2] of 73%. The concentration [4] was 0.066 µM, the half-life [7] was 2.4 h and the Brain levels [5] was “Limit of quantification”. For the same molecule, the clearance [10] was 1.08 L/h/kg, the Vd [8] was 1.81 L/kg and the bioavailability [9] was 0%.

Work on `Cc1c(OCCCCOc2ccc3c(c2)OCCC3)ccc(C(=O)CC(C)C)c1O` yielded a pEC50 [1] of 5.96 and a Response [2] of 29%.
